Test [1] concerns PDZ domain. The settings on record: previous virtual screening; cited from earlier work.
Test [2] concerns the target T1, mouse Dvl1 PDZ domain (Mus musculus, UniProt P51141).
T1 sequence (P51141 247-341): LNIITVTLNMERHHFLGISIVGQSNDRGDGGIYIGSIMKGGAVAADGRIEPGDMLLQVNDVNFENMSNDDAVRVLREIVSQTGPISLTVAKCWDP
The experiment in a line: 15N HSQC NMR chemical shift perturbation titration. It is filed as binding. The procedure, abridged:
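15N-labeled mouse Dvl1 PDZ domain (residues 247-341) at 0.2-0.3 mM in 100 mM potassium phosphate pH 7.5, 10% D2O, 0.5 mM EDTA; 15N HSQC at 600 MHz, 25 °C. Five titration points (ligand:protein 1 to 15); Arg322 shift perturbation tracked, reported at about 10 equivalents. One-site model with dilution correction and two-parameter nonlinear least-squares fit gave KD. μM values were rescaled against the reference inhibitor's earlier fluorescence KD.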

Test [3] has as its target PDZ domain. The settings on record: fluorescence spectroscopy, earlier studies; cited from earlier work.
The subject of test [4] is Wnt signaling (second axis formation). The settings on record: Xenopus, Wnt3A upstream of Dvl; cited from earlier work.

“Also recorded” adds a separate entry of the source. Non-standard residues stand in square brackets, D forms with d. Residues, ends and D or L forms follow the SMILES beside them. ξ: configuration not given here. ξT = CC(O)C(N)C(=O)O

For the compound `COC(=O)C(CON)C(=O)NC(=O)C(N)CON` (stereo not drawn) [NSC119132, methyl 3-((2-amino-3-(aminooxy)propanoyl)amino)-2-((aminooxy)methyl)-3-oxopropanoate], the “binding to the PDZ domain” value in test [1] is recorded as “non-binders; also recorded: do not bind to the PDZ domain”.

The Kd is the equilibrium constant for the complex coming apart. On to `CC(NC(=O)C(OC(=O)C(C)NC(=O)OC(C)(C)C)C(C)C)C(=O)OC(C(=O)O)C(C)C` (stereo not drawn) [NSC668036, 9,15-diisopropyl-2,2,6,12-tetramethyl-4,7,10,13-tetraoxo-3,8,14-trioxa-5,11-diazahexadec an-16-oic acid], for which the Kd in test [2] is 27 mM; in test [3], 0.237 mM. Further, the “Δδ chemical shift perturbation changes of Arg322” value in test [2] (10.4 equivalents of NSC668036) came out at 0.035. In test [2] (NMR titration of 15N-labeled PDZ domain), the “Exchange regime (in words)” value is listed as “fast exchange regime”. The “difference between KDs by NMR and by fluorescence” value in test [2] (NSC668036, NMR KD versus fluorescence KD) stood at 114 fold. The Exchange regime entry in test [2] (from intermediate exchange (++++) to fast exchange (+) with the PDZ domain) was “+”. For the same compound, the “second axis formation induced by Wnt3A” value in test [4] is recorded as “inhibited the second axis formation”.

Consider `CC(O)C(N)C(=O)NCC(=O)NCC(=O)O` (stereo not drawn) [NSC344681, ((((2-amino-3-hydroxybutanoyl)amino)acetyl)amino)acetic acid] (H-[ξT]-Gly-Gly-OH), for which, in test [1], the “binding to the PDZ domain” value is on record as “non-binders; also recorded: do not bind to the PDZ domain”.

The values above are taken from article PMC2648812 (Journal of computer-aided molecular design, 2008).
